The source of these data is the EternaBench riboswitch data.

This data set relates to MS2 coat protein. Nature of the data set: apparent Kd, MS2 coat protein; higher = weaker binding; RNA-MaP array; FMN 200 µM where present. The essentials:
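Stalled E. coli RNA polymerase produced the designs on Illumina sequencing-chip clusters. SNAP-549-labelled MS2 coat protein was added from 0.7 or 1.5 nM, doubling to 3 µM, without and then with constant ligand, in 100 mM Tris-HCl pH 7.5, 80 mM KCl, 4 mM MgCl2, BSA, DTT, yeast tRNA and Tween-20. The apparent Kd is the median of filtered per-cluster fits of green signal normalised to red-channel RNA signal and control-cluster median Fmax.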

The mark [1] stands for this setting: designed as: OFF switch for flavin mononucleotide, no ligand.
[2] abbreviates: ligand present: flavin mononucleotide, designed as: OFF switch for flavin mononucleotide.
The mark [3] stands for this setting: designed as: ON switch for flavin mononucleotide, no ligand.
Setting [4] is: ligand present: flavin mononucleotide, designed as: ON switch for flavin mononucleotide.

Broadly, the apparent Kd is the concentration giving half-maximal binding under the conditions of the assay.

Take “CCUGCCAGGACAGGAUAUCUGAGCUGGGACAUGUCUUUUAAGGACAUGAGGAUCACCCAUGUUCAAGAGAAGGGUCAAGGGCGU”: the “apparent Kd” value came to 401 nM under setting [1] and 210 nM under setting [2].
For “GCCAUCGCAUGAGGAUAUGCUCCGGUUUCCGGAGCAGAAGGCGUGUCAUAAGACAUGAGGAUCACCCAUGUAGUUAAGAUGGCA”, the “apparent Kd” value under setting [3] stood at 246 nM and the “apparent Kd” value under setting [4] came out at 10.6 nM.
For the sequence “AUGAGGUUAGGAUAUACAUGAGGAUCACCCAUGUUGAAGGGUUAGGUAGGCGGAGCUGGUAGAAGGAACGGAGC”, the “apparent Kd” value by setting is: under setting [1], 57.3 nM; under setting [2], 36.9 nM.
With “CAAUUUAUAUCAGGAUAUACAAUACAAUUAUUAGUAGAAGGGAUUAAUACAUGAGGAUCACCCAUGUCAUGUGUCAUAAUAACC”, the “apparent Kd” value under setting [1] worked out at 22.6 nM and the “apparent Kd” value under setting [2] came to 18.1 nM.
The corresponding values for “AUUUUAAAGGGAGGAUAUACAUGAGGAUCACCCAUGUAAACGUGAGGAUCACCCAUGUAAACAAUGUAGAAGGCCUAUAUCUAU” are 86 nM and 74.1 nM.
“CGUUAAUAUCGAGGAUAUGUCUAGACACAUGAGGAUCACCCAUGUAUGUGUAUAGAAGGCGAUAUUAACAGCAUGUUACAUGCU”: the “apparent Kd” value by setting is: under setting [3], 41 nM; under setting [4], 16.7 nM.
Consider “GCACUGGAUGUAGGAUAUCAGGACGAUAAGUCCUGAGAAGGACAUGAGGAUCACCCAUGUGAUAAAACCAGUGCAAAUAAUAUA”, for which the “apparent Kd” value stood at 18.5 nM under setting [1] and 109 nM under setting [2].
On to “GGUACCAUCACAGGAUAUGCUUUUCUUUGGGAAGCAGAAGGGUGUAACAUGAGGAUCACCCAUGUGGUGCCAGGGCGCGAGCCC”, for which the “apparent Kd” value is, setting by setting: under setting [3], 205 nM; under setting [4], 15.4 nM.
On to “GCCAUGUUAGGAUAUGCCAUUAUACUGCUGGGUAUAGAUUGGUAGAAGGAACAUGAGGAUCACCCAUGUUCGGG”, for which the “apparent Kd” value under setting [1] was determined as 83.9 nM and the “apparent Kd” value under setting [2] was 178 nM.
As to “GGGUACGUUUCGUAGCAGUGUCAUCGAGAAGGCCCUGACAUGAGGAUCACCCAUGUUGUUACAUGGGAGGAUAUCGAUGAUCCC”, the “apparent Kd” value came to 53.6 nM under setting [3] and 8.36 nM under setting [4].
For “GCGGAGUGAGGAUAUCCAAUUUAACGUACCAAUUAGGUACGGGAGAAGGCACAUGAGGAUCACCCAUGUACCGC”, the “apparent Kd” value runs as follows: under setting [1], 72.4 nM; under setting [2], 53.5 nM.
Take “CCUCAGUAAGGAUAUCAGCUUAUGGAGGUGGUAAUGAGAGCUGAGAAGGUACAUGAGGAUCACCCAUGUUAGUU”: the “apparent Kd” value runs as follows: under setting [1], 57 nM; under setting [2], 102 nM.
The corresponding values for “UAAUAAUAGCAAGGAUAUGGUUAUUAUAAUAUACCAGAAGGUGCACAUGAGGAUCACCCAUGUUUUAUAAUUUGUAAUUUAAAU” are 30.7 nM and 27.3 nM.
The like results for “UAAAACGGAGGAUAUACUGACCCUCAAAACAGACGCGCUGGACAUGAGGAUCACCCAUGUAGAAGGCCGAAUGC” were, in that order, 26.3 nM and 61.9 nM.
“GGAGCUCCUGACAUGAGGAUCACCCAUGUUCAAUUAUUAAAUCAGGAUAUCGUCUCGAAACGAGACGAGAAGGGAUAUGCUCCU”: the “apparent Kd” value under setting [3] worked out at 5.89 nM and the “apparent Kd” value under setting [4] worked out at 6.2 nM.
Take “GGUUUAGGCGAAGGAUAUCCGUCGCGAGAUACUGGAGAAGGUCGCCUUAAUACAUGAGGAUCACCCAUGUGGCGGGUGAACCAC”: the “apparent Kd” value under setting [1] is 326 nM and the “apparent Kd” value under setting [2] is 47.6 nM.
As for “GCAGCACAUGAGGAUCACCCAUGUCUUCGGAGUCGAGGAUAUGGUCACUGUAAACAGUGGCCAGAAGGCGAGUUGC”, the “apparent Kd” value by setting is: under setting [3], 31.7 nM; under setting [4], 27.2 nM.
In the case of “AAAAAGCGAGGAUAUACAUGAGGAUCACCCAUGUCAAAAGGUAAGACCGCAGAAAAAAGUAGAAGGCGCAAAAA”, the “apparent Kd” value is 63 nM under setting [1] and 137 nM under setting [2].
Consider “UCCUCGUCAGGAUAUCCACGGAAUAGCGGGAUACCGAGCGUGGAGAAGGGACAUGAGGAUCACCCAUGUAAAAU”, for which the “apparent Kd” value under setting [1] is 29.4 nM and the “apparent Kd” value under setting [2] turned out to be 61.2 nM.
For “CCGUUGAUGGGACAGGAUAUGACUGUCGUCACAUGAGGAUCACCCAUGUCCCGGCAAUGCCACCGUUAGAAGGGUCCCGUCUCGG”, the “apparent Kd” value by setting is: under setting [3], 16 nM; under setting [4], 15.9 nM.
For “GGUGCGUAUGUGAGGAUAUGCUGGUCCUUGGAUCGGCAGAAGGCACAUGAGGAUCACCCAUGUGGUGUCGUACC”, the “apparent Kd” value reads like this: under setting [1], 339 nM; under setting [2], 24.4 nM.
For “UUAUACGUUGAGGAUAUGUUAUUUAGUAUAGUUACAGAAGGCGAUACAUGAGGAUCACCCAUGUUUAUGGGCAU”, the “apparent Kd” value by setting is: under setting [1], 196 nM; under setting [2], 153 nM.
As to “GUGAAGAUAUCAGGAUAUCUAUUUCCUACAUGAGGAUCACCCAUGUAGGUGAUCAGCCGAGUAAAGGAGAAGGGAUAUCUUUAC”, the “apparent Kd” value reads like this: under setting [3], 23.6 nM; under setting [4], 10.1 nM.
With “UCCUUGUCCUGAGGAUAUCCGUGGUUCCCGAAAGGAGAAGGCAGGACAUGAGGAUCACCCAUGUACCCAGAAAACGUGCAGAGU”, the “apparent Kd” value is, setting by setting: under setting [1], 163 nM; under setting [2], 273 nM.
On to “UCUUUACAUGAGGAUCACCCAUGUGAGGAUAUGGAUUCGCUGGCCGUAGCCAGUGGAUCCAGAAGGCGCGUGAU”, for which the “apparent Kd” value under setting [1] amounted to 74.7 nM and the “apparent Kd” value under setting [2] is 64.9 nM.
Take “GGAUAGGACAGAGGAUAUACGUGAUAGAGAUACUAGCAAAAUUUCCUCACAUGAGGAUCACCCAUGUAGAAGGCUGUCCUAUCG”: the “apparent Kd” value under setting [1] is 310 nM and the “apparent Kd” value under setting [2] was found to be 115 nM.
The like results for “AAUGCGGCAGGAUAUACAUGAGGAUCACCCAUGUAGAUCAGAUAUAUGGUCGAACCAUGUAGAAGGGCCGCAAA” were, in that order, 34.3 nM and 129 nM.
The corresponding values for “AUCAGCUCGUGAGGAUAUACAUGAUAGAUCGAUUAAUUAAUUAAUUUAACAUGAGGAUCACCCAUGUAGAAGGCACGAGCUGAU” are 56.1 nM and 61.7 nM.
The like results for “ACUAGAUGAGGAUAUGCACAUUUUAGUGUUCCUCUAGAUUAACAUGAGGAUCACCCAUGUAGAAGGCGUCAUUU” were, in that order, 77 nM and 91.5 nM.
As to “UUAAUUAUACAAGGAUAUCUAUUGUUCUUUCGACAUACAUGAGGAUCACCCAUGUUAAUAUAUAUAGAGAAGGUGUAUUUUCAG”, the “apparent Kd” value runs as follows: under setting [3], 42.2 nM; under setting [4], 26.3 nM.
On to “AAAAGACAUGAGGAUCACCCAUGUCUUCGGACAUGAGGAUAUGUACAGACUUCGGUCUGUACAGAAGGCAUGUCAA”, for which the “apparent Kd” value is 39.8 nM under setting [3] and 17.2 nM under setting [4].
For “CCCUAGGUAGGAUAUACUUGGGCUCGGCUGAUGUGCCUAAAACAUGAGGAUCACCCAUGUAGAAGGACUAAGGC”, the “apparent Kd” value reads like this: under setting [1], 12.4 nM; under setting [2], 10.8 nM.
The corresponding values for “AGUAAAGGCCUGAGGUGUCCGAACAUGAGGAUCACCCAUGUAGAGGAUAUAGGUGGAAGUGACUCCUAGAAGGCUACGUGUCAU” are 6.18 nM and 8.18 nM.
The like results for “CAGUACUGAGGAUAUACAUGAGGAUCACCCAUGUGUUCCUGCUAGGAUAUUAGCAAAAGUAGAAGGCAGAAGGGAAUGUGCCUA” were, in that order, 6.93 nM and 6.73 nM.
Regarding “GGGCUGUCAGGAUAUCUCGGGCUCGGGUAAAUCUGGGUCUGGGAGAAGGGACAUGAGGAUCACCCAUGUGGCCC”, the “apparent Kd” value under setting [1] amounted to 34.3 nM and the “apparent Kd” value under setting [2] amounted to 37.9 nM.
With “GUACAUGAGCAGAAGGGCAAUUAAUUAAAAUUUUAUGUUUAUCAGAUAUGCAGGAUAUGUUAAACAUGAGGAUCACCCAUGUAC”, the “apparent Kd” value was found to be 191 nM under setting [3] and 48.5 nM under setting [4].
Regarding “CUAGCGUAUGUAGGAUAUCGGACUGUUUCAGUCUGAGAAGGACAUGAGGAUCACCCAUGUAUAGCUACGUGAGUAGCUCGCUAG”, the “apparent Kd” value was determined as 20.4 nM under setting [1] and 32.4 nM under setting [2].
Turning to “GAAAAGCGAGGAUAUACAUGAGGAUCACCCAUGUGUUGGGUGCGUUGGCUAGUCGUCUGUAGAAGGCGCACAAA”, the “apparent Kd” value runs as follows: under setting [1], 904 nM; under setting [2], 466 nM.
In the case of “GACCGUCACAGUUACCGGUUGAACGAGGAUAUGAUUACUGGGCCUGCACAUGAGGAUCACCCAUGUCAGAAGGCGUUCAGUCCC”, the “apparent Kd” value is 5.86 nM under setting [1] and 18.9 nM under setting [2].
With “AAUCGGGAGCAGAAGGCAUGUCAAAAGACAUGAGGAUCACCCAUGUAUAAAAGGCGAAAGCCGCAUGAGGAUAUGCUCCCGUAA”, the “apparent Kd” value under setting [3] came out at 29.4 nM and the “apparent Kd” value under setting [4] stood at 5.81 nM.
For “UAUAUAAUAUUUCACAUGAGGAUCACCCAUGUACAUGGGAUAGAGGAUAUACAAAUAUUAGUGGUGUAGAAGGUUAAUAUAUAU”, the “apparent Kd” value is, setting by setting: under setting [1], 158 nM; under setting [2], 101 nM.
The corresponding values for “GUACGGAAGGAGAAGGGCUAGGAGGUCCAGUUUAUGUGUGUUGCAACAUGAGGAUCACCCAUGUAGCAGGAUAUCCUUUGUACA” are 85.6 nM and 177 nM.
Turning to “GUAGAGUAAGGAUAUGCUGAAUAGGAUAGAAUGGUUAGAAAGUAGAAGGUACAUGAGGAUCACCCAUGUAAUGU”, the “apparent Kd” value by setting is: under setting [1], 24.9 nM; under setting [2], 25.7 nM.
The like results for “CACGUCUGGAAACGGAGCGGCCAACAUGAGGAUCACCCAUGUGAGGAUAUGCCUACUAAAAGUAGGCAGAAGGCGCAAUUGGCA” were, in that order, 31.2 nM and 44.7 nM.
“AGCUGUGGCCGAGGAUAUCUAUUAAUCCAAACCGAAAUAUAAUCGGACAUGAGGAUCACCCAUGUAGAGAAGGCGGUCUCAGCA”: the “apparent Kd” value is, setting by setting: under setting [1], 72 nM; under setting [2], 77.2 nM.
In the case of “GUGAAGAUAGCAGGAUAUCUAUUUCCUACAUGAGGAUCACCCAUGUAGGUGAUCAGCCGAGUAAAGGAGAAGGGCUAUCUUUAC”, the “apparent Kd” value is 22.8 nM under setting [3] and 9.29 nM under setting [4].
In the case of “UUGUGAGAGCAGGAUAUCUUAUUUUUUUUUUGUGGAGAAGGGCUGACAUGAGGAUCACCCAUGUGGUCCUAGAU”, the “apparent Kd” value is, setting by setting: under setting [1], 28.4 nM; under setting [2], 33.5 nM.
Consider “UGAUAGGACAGAGGAUAUACGUGCUAGAGAUACUAGCAAAAUUUCCUCACAUGAGGAUCACCCAUGUAGAAGGCUGUCCUAUCU”, for which the “apparent Kd” value under setting [1] was 47.8 nM and the “apparent Kd” value under setting [2] was determined as 1100 nM.
